What was measured:
[1] = Antihaptotactic activity in human PC-3M cells assessed as inhibition of cell migration by wound healing assay; type: functional, cell-based
How it was run: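 Wound-healing (scratch) migration assay on a PC-3M monolayer, with the wound closure quantified. The result is the IC50 for inhibition of migration in µM, averaged from 2–4 independent experiments with 4 replicates each.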

[2] = Ratio of cytotoxic IC50 to antihaptotactic IC50 in PC-3M cells; type: functional, Homo sapiens
How it was run: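 Index computed as the MTT cytotoxicity IC50 divided by the wound-healing antihaptotactic IC50. Both IC50s were measured in PC-3M cells, each averaged from 2–4 independent experiments with 4 replicates.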

[3] = Cytotoxicity against human PC-3M cells by MTT assay; type: functional, cell-based
How it was run: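 Tetrazolium (MTT) cytotoxicity assay on monolayers of the metastatic prostate cancer line PC-3M. The result is given as IC50 in µM, averaged from 2–4 independent experiments with 4 replicates each.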

SMILES | IC50 [1] [µM] | Ratio [2] | IC50 [3] [µM]
CC(C)[C@H]1OC(=O)[C@H](Cc2cccc(F)c2)N(C)C(=O)[C@@H](C(C)C)OC(=O)[C@H](Cc2cccc(F)c2)N(C)C(=O)[C@@H](C(C)C)OC(=O)[C@H](Cc2ccccc2)N(C)C1=O [BEAUVERICIN H2] | 3.2 | 1.9 | 6.2
CC(C)[C@H]1OC(=O)[C@H](Cc2cccc(F)c2)N(C)C(=O)[C@@H](C(C)C)OC(=O)[C@H](Cc2cccc(F)c2)N(C)C(=O)[C@@H](C(C)C)OC(=O)[C@H](Cc2cccc(F)c2)N(C)C1=O [BEAUVERICIN H3] | 3.2 | 1.4 | 4.4
CC[C@H]1OC(=O)[C@H](Cc2ccccc2)N(C)C(=O)[C@@H](CC)OC(=O)[C@H](Cc2ccccc2)N(C)C(=O)[C@@H](C(C)C)OC(=O)[C@H](Cc2ccccc2)N(C)C1=O [BEAUVERICIN G2] | 7.6 | 1.4 | 10.4
CC(C)[C@@H]1OC(=O)[C@@H](Cc2ccccc2)N(C)C(=O)[C@H](C(C)C)OC(=O)[C@@H](Cc2ccccc2)N(C)C(=O)[C@H](C(C)C)OC(=O)[C@@H](Cc2ccccc2)N(C)C1=O [BEAUVERICIN] | 3.5 | 2.3 | 8
CC[C@H]1OC(=O)[C@H](Cc2ccccc2)N(C)C(=O)[C@@H](C(C)C)OC(=O)[C@H](Cc2ccccc2)N(C)C(=O)[C@@H](C(C)C)OC(=O)[C@H](Cc2ccccc2)N(C)C1=O [BEAUVERICIN G1] | 3.8 | 1.3 | 5
CC(C)[C@H]1OC(=O)[C@H](Cc2cccc(F)c2)N(C)C(=O)[C@@H](C(C)C)OC(=O)[C@H](Cc2ccccc2)N(C)C(=O)[C@@H](C(C)C)OC(=O)[C@H](Cc2ccccc2)N(C)C1=O [BEAUVERICIN H1] | 3.2 | 2.3 | 7.4
CC[C@H]1OC(=O)[C@H](Cc2ccccc2)N(C)C(=O)[C@@H](CC)OC(=O)[C@H](Cc2ccccc2)N(C)C(=O)[C@@H](CC)OC(=O)[C@H](Cc2ccccc2)N(C)C1=O [BEAUVERICIN G3] | 17.2 | 0.9 | 16.3
